The values below come from ChEMBL document CHEMBL4622964, “Designing Dihydrofolate Reductase Inhibitors as X-ray Radiosensitizers to Reverse Radioresistance of Cervical Cancer” (ACS Med Chem Lett, 2020).

Data set [1] concerns HeLa. The experiment in a line: Antiproliferative activity against human HeLa cells assessed as reduction in cell viability incubated for 12 hrs by MTT assay. Type of data set: functional, cell-based. In outline: (§1)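 MTT viability assay in HeLa cancer cells, with the test agent alone (0 Gy) or combined with 4 Gy X-rays. IC50 values are in μM. Sensitivity enhancement ratio = IC50(0 Gy)/IC50(4 Gy).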
(Tetrazolium dyes change colour on reduction, which living cells bring about.)

For data set [2], the system named is HeLa. The experiment in a line: Antiproliferative activity against human HeLa cells assessed as reduction in cell viability preincubated for 12 hrs followed by 4 Gy irradiation and measured after 60 hrs by MTT assay. The note with it: light or radiation study. Type of data set: functional, cell-based. In outline: as §1
Data set [3] in a line: Cytotoxicity against human Ect1 cells assessed as reduction in cell viability by MTT assay. Format: cell-based. In outline:
(§2)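 MTT viability assay in Ect1/E6E7 normal ectocervical epithelial cells, with the test agent alone (0 Gy) or combined with 4 Gy X-rays. IC50 values are in μM.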

In the next data set the target is T1, Dihydrofolate reductase (Homo sapiens, UniProt P00374).
T1 sequence (P00374 whole entry): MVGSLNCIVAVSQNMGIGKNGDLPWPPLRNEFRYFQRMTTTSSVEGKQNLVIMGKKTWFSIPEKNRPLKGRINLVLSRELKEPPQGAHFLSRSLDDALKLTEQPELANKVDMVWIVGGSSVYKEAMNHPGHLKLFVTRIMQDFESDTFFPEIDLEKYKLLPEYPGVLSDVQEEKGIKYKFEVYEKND
The experiment in a line: Inhibition of recombinant human DHFR using dihydrofolate as substrate in presence of NADPH.

The nature of data set [4]: Cytotoxicity against human Ect1 cells assessed as reduction in cell viability in presence of 4 Gy irradiation by MTT assay. Format: cell-based. To be noted: light or radiation study. In outline: as §2
Data set [5] relates to HeLa. The experiment in a line: Ratio of IC50 for antiproliferative activity against human HeLa cells assessed as reduction in cell viability incubated for 12 hrs to IC50 for antiproliferative activity against human HeLa cells assessed as reduction in cell viability preincubated for 12 hrs followed by 4 Gy irradiation and measured after 60 hrs by MTT assay. Type of data set: functional. In outline: as §1

Data set [6] can be described thus: Ratio of IC50 for cytotoxicity against human Ect1 cells assessed as reduction in cell viability by MTT assay to cytotoxicity against human Ect1 cells assessed as reduction in cell viability in presence of 4 Gy irradiation by MTT assay. Format: cell-based. The note with it: read-out: Ratio IC50. In outline:
(§3)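 MTT viability assay on Ect1/E6E7 normal ectocervical cells and HeLa cells, with 0 or 4 Gy X-rays. SER = IC50(0 Gy)/IC50(4 Gy) in the same line; safe index SI4 = IC50 Ect1/E6E7 + 4 Gy divided by IC50 HeLa + 4 Gy.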

Data set [7] in a line: Safety index, ratio of IC50 for cytotoxicity against human Ect1 cells assessed as reduction in cell viability to IC50 for antiproliferative activity against human HeLa cells assessed as reduction in cell viability incubated for 12 hrs by MTT assay. Type of data set: toxicity, cell-based. The note with it: Ect1 cells versus HeLa cells, read-out: Ratio IC50. In outline: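 Safe index SI0 from MTT assay without irradiation: IC50 in Ect1/E6E7 normal ectocervical cells divided by IC50 in HeLa cells.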

Data set [8] is described as follows: Safety index, ratio of IC50 for cytotoxicity against human Ect1/E6E7 cells assessed as reduction in cell viability in presence of 4 Gy irradiation by MTT assay to antiproliferative activity against human HeLa cells assessed as reduction in cell viability preincubated for 12 hrs followed by 4 Gy irradiation and measured after 60 hrs by MTT assay. Type of data set: toxicity, cell-based. The note with it: Ect1/E6E7 cells versus HeLa cells, read-out: Ratio IC50. In outline: as §3

Molecules are shown by their SMILES. Some results are limits rather than exact numbers.

The term IC50 denotes the midpoint of a concentration-inhibition curve. As to `Nc1nc(N)c2nc3c4ccccc4c4ccccc4c3nc2n1`, the half-maximal inhibitory concentration (IC50) in the data set with HeLa [1] is above 80 µM; in the data set with HeLa [2] it was above 80 µM; in data set [3] it was above 80 µM; at Dihydrofolate reductase, above 50 µM; in data set [4] it was above 80 µM.
Regarding `Nc1nc(N)c2nc(-c3ccccc3)c(-c3ccccc3)nc2n1`, the half-inhibitory concentration (IC50) with HeLa [1] was found to be 32.6 µM; in the data set on HeLa [2] it was 14.8 µM; in data set [3] it was 59.3 µM; in data set [4], 38.1 µM.
On to `Nc1nc(N)c2nc(-c3cccs3)c(-c3cccs3)nc2n1`, for which the IC50 worked out at 4.6 µM in the data set with HeLa [1]; 2.3 µM in the data set with HeLa [2]; 10.9 µM in data set [3]; 1.43 µM at Dihydrofolate reductase; 5.3 µM in data set [4]. Moreover, in the data set on HeLa [5], the “Ratio IC50” value was determined as 2. In addition, the selectivity ratio in [6] was found to be 2.1. Moreover, the selectivity ratio at 12 h in [7] stood at 2.5. Besides, in [8], the selectivity ratio at 60 h stood at 2.3.
For the compound `CN(Cc1cnc2nc(N)nc(N)c2n1)c1ccc(C(=O)N[C@@H](CCC(=O)O)C(=O)O)cc1` [METHOTREXATE], the IC50 in the data set with HeLa [1] was found to be 1.5 µM; in the data set with HeLa [2], 0.82 µM; in data set [3] it was 2.9 µM; in [4] it was 1.8 µM.
For `Nc1nc(N)c2nc(-c3ccco3)c(-c3ccco3)nc2n1`, the IC50 came to 24.5 µM with HeLa [1]; 14.6 µM in the data set on HeLa [2]; 40.1 µM in data set [3]; 10.4 µM at Dihydrofolate reductase; 19.8 µM in data set [4]. The “Ratio IC50” value in the data set with HeLa [5] is listed as 1.7. For the same compound, the selectivity ratio in data set [6] was 2. Besides, the selectivity ratio at 12 h in data set [7] was determined as 1.6. The selectivity ratio at 60 h in data set [8] is 1.4.
For the compound `Nc1nc(N)c2nc3c4cccnc4c4ncccc4c3nc2n1`, the IC50 worked out at 9.8 µM in the data set with HeLa [1]; 6.3 µM in the data set on HeLa [2]; 20 µM in data set [3]; 5.8 µM at Dihydrofolate reductase; 13.9 µM in [4]. The “Ratio IC50” value in the data set with HeLa [5] worked out at 1.6. The selectivity ratio in data set [6] came to 1.4. For the same compound, in [7], the selectivity ratio at 12 h is 2. The selectivity ratio at 60 h in data set [8] came to 2.2.
